ChEMBL document CHEMBL1145953 (J Med Chem, 2003)

Columns and labels:
Adenosine receptor A3 [1] = molecular target: T1, Adenosine receptor A3 (Homo sapiens, UniProt P0DMS8); assay: Binding affinity using [125I]ABA against human Adenosine A3 receptor
T1 sequence (P0DMS8 whole entry): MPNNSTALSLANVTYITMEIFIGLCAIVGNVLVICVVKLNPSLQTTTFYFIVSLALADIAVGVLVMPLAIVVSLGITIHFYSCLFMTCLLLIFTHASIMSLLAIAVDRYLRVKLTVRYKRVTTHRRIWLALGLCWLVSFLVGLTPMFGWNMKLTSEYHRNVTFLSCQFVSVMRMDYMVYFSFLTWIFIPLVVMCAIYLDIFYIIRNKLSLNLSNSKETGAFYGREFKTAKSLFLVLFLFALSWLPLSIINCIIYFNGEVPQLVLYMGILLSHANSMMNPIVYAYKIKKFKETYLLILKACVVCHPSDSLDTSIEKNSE

[2] = molecular target: Adenosine receptors; A1 & A3 (Homo sapiens) (UniProt P30542+P0DMS8); assay: Ratio of binding affinity for human adenosine A1 and A3 receptors; format: protein assay
Adenosine receptor A1 = molecular target: T2, Adenosine receptor A1 (Homo sapiens, UniProt P30542); assay: Binding affinity using [125I]ABA against human Adenosine A1 receptor
T2 sequence (P30542 whole entry): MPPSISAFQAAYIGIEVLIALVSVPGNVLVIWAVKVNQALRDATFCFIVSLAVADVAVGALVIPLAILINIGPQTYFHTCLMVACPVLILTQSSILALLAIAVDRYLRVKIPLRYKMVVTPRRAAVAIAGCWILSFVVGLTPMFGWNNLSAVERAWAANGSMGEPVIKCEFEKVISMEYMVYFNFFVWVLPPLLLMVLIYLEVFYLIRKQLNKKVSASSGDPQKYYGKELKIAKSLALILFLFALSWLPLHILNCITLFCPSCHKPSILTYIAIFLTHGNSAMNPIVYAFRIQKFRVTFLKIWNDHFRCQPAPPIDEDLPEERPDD

[3] = Tested for pKa value of compound; format: physicochemical
Adenosine receptor A3 [4] = molecular target: T1, Adenosine receptor A3; assay: Inhibition of isoproterenol-stimulated cAMP accumulation in HEK 293 cells expressing human Adenosine A3 receptor; format: functional, cell-based, HEK293
How it was run: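 Functional assay in HEK 293 cells with recombinant human A3 receptors. Cells are stimulated with isoproterenol, and the drop in cAMP accumulation is measured over a concentration–response range. EC50 comes from the curve. Mean and SEM of three experiments, each run in duplicate.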

| SMILES | Ki (Adenosine receptor A3 [1]) [nM] | Ratio [2] | Ki (Adenosine receptor A1) [nM] | pKa [3] | EC50 (Adenosine receptor A3 [4]) [nM] |
| --- | --- | --- | --- | --- | --- |
| CNC(=O)[C@H]1O[C@@H](n2cnc3c(NCc4cc(Cl)ccc4OCc4cc(C)no4)ncnc32)[C@H](O)[C@@H]1O | 1.6 | 42 | 68 | – | – |
| CNC(=O)[C@H]1O[C@@H](n2cnc3c(NCc4cc(Cl)ccc4OCc4cc(C)no4)ncnc32)[C@H](O)[C@@H]1N | 5.8 | – | 7300 | 6.25 | 3.4 |

Further lines, results first:

| Ki (Adenosine receptor A3 [1]) [nM] | Ratio [2] | Ki (Adenosine receptor A1) [nM] | pKa [3] | EC50 (Adenosine receptor A3 [4]) [nM] | SMILES |
| --- | --- | --- | --- | --- | --- |
| 4.8 | 13 | 65 | – | – | CNC(=O)[C@H]1O[C@@H](n2cnc3c(NC)ncnc32)[C@H](O)[C@@H]1O |
| 72 | 64 | 4600 | – | – | CNC(=O)[C@H]1O[C@@H](n2cnc3c(NCc4cccc(I)c4)ncnc32)[C@H](O)[C@@H]1N |
| 120 | 194 | – | – | – | CNC(=O)[C@H]1O[C@@H](n2cnc3c(NC)ncnc32)[C@H](O)[C@@H]1N |
